Measured values as given in ChEMBL document CHEMBL4665898, “Semisynthetic Analogs of the Antibiotic Fidaxomicin-Design, Synthesis, and Biological Evaluation” (ACS Med Chem Lett, 2020).
Values after ≈ are worked out from the molar mass of the structure shown.

Experiments:
Clostridioides difficile [1] = test: Antibacterial activity against Clostridium difficile ATCC 43255 incubated for 46 hrs in anaerobic condition by CLSI-based broth microdilution assay; format: functional
Clostridioides difficile [2] = test: Antibacterial activity against Clostridium difficile ATCC 700057 incubated for 46 hrs in anaerobic condition by CLSI-based broth microdilution assay; format: functional
Clostridioides difficile [3] = test: Antibacterial activity against Clostridium difficile BAA-1805 incubated for 46 hrs in anaerobic condition by CLSI-based broth microdilution assay; format: functional
Clostridioides difficile [4] = test: Antibacterial activity against Clostridium difficile BAA-1875 incubated for 46 hrs in anaerobic condition by CLSI-based broth microdilution assay; format: functional
Clostridioides difficile [5] = test: Antibacterial activity against Clostridium difficile ATCC 9689 incubated for 46 hrs in anaerobic condition by CLSI-based broth microdilution assay; format: functional; settings: ATCC 9689 = DSM 1296
Clostridioides difficile [6] = test: Antibacterial activity against Clostridium difficile 8260 incubated for 46 hrs in anaerobic condition by CLSI-based broth microdilution assay; format: functional
Clostridioides difficile [7] = test: Antibacterial activity against Clostridium difficile 8282 incubated for 46 hrs in anaerobic condition by CLSI-based broth microdilution assay; format: functional
Clostridioides difficile [8] = test: Antibacterial activity against Clostridium difficile 5680 incubated for 46 hrs in anaerobic condition by CLSI-based broth microdilution assay; format: functional
Clostridioides difficile [9] = test: Antibacterial activity against Clostridium difficile 8264 incubated for 46 hrs in anaerobic condition by CLSI-based broth microdilution assay; format: functional
Clostridioides difficile [10] = test: Antibacterial activity against Clostridium difficile 8290 incubated for 46 hrs in anaerobic condition by CLSI-based broth microdilution assay; format: functional
[11] = test system: Mycobacterium tuberculosis; test: Antimycobacterial activity against recombinant Mycobacterium tuberculosis H37Rv expressed in green fluorescence protein by measuring increase in fluorescence after 10 days in presence of middlebrook 7H9/OADC medium by GFP reporter gene assay; format: functional; settings: 240 h, time 10 day
Staphylococcus aureus = test: Antibacterial activity against Staphylococcus aureus ATCC 29213 incubated overnight by broth dilution method; format: functional
Outline: (§1)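 Strains pre-grown overnight at 37 °C on Mueller Hinton II agar; CLSI broth dilution, inoculum about 7.5 × 10^5 CFU/well. Compounds taken from 1.0 mg/mL stocks in 50 % methanol/H2O, diluted in H2O as 2-fold series. Plates held at 37 °C overnight; MIC read visually as lowest concentration with no growth.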

Bacillus subtilis = test: Antibacterial activity against Bacillus subtilis DSM3256 incubated overnight by broth dilution method; format: functional; outline: as §1
[12] = Aqueous solubility of the compound in phosphate buffer at pH 7 after 5 hrs by UHPLC analysis; format: physicochemical
Outline: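 Solid added to 1.0 mL pH 7 phosphate buffer containing 50 µg/mL caffeine internal standard until saturated. Stirred 5 h at room temperature, passed through a 0.22 µm filter, then run on C18 UHPLC with a water/MeCN + 0.1 % HCOOH gradient. Analyte/IS peak-area ratio was converted to concentration using a linear calibration from MeOH standards at 50–500 µg/mL.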

CCc1c(Cl)c(OCC(=O)N2CCNCC2)c(Cl)c(O)c1C(=O)O[C@@H]1[C@@H](O)[C@@H](OC)[C@@H](OC/C2=C\C=C\C[C@H](O)/C(C)=C/[C@H](CC)[C@@H](O[C@@H]3OC(C)(C)[C@@H](OC(=O)C(C)C)[C@H](O)[C@@H]3O)/C(C)=C/C(C)=C/C[C@@H]([C@@H](C)O)OC2=O)O[C@H]1C
MIC (Clostridioides difficile [1]): 0.5 µg/mL (≈ 0.422 µM)
MIC (Clostridioides difficile [2]): 0.25 µg/mL (≈ 0.211 µM)
MIC (Clostridioides difficile [3]): 0.5 µg/mL (≈ 0.422 µM)
MIC (Clostridioides difficile [4]): 0.5 µg/mL (≈ 0.422 µM)
MIC (Clostridioides difficile [5]): 0.03 µg/mL (≈ 0.0253 µM)
MIC (Clostridioides difficile [6]): 0.03 µg/mL (≈ 0.0253 µM)
MIC (Clostridioides difficile [7]): 0.06 µg/mL (≈ 0.0507 µM)
MIC (Clostridioides difficile [8]): 0.5 µg/mL (≈ 0.422 µM)
MIC (Clostridioides difficile [9]): 0.5 µg/mL (≈ 0.422 µM)
MIC (Clostridioides difficile [10]): 0.25 µg/mL (≈ 0.211 µM)
MIC90 [11]: 1 µg/mL
MIC (Staphylococcus aureus): > 64 µg/mL
MIC (Bacillus subtilis): > 64 µg/mL
solubility at 5 h [12]: 81 µg/mL (≈ 68.4 µM)

CCc1c(Cl)c(OCC(=O)N2CCC(O)CC2)c(Cl)c(O)c1C(=O)O[C@@H]1[C@@H](O)[C@@H](OC)[C@@H](OC/C2=C\C=C\C[C@H](O)/C(C)=C/[C@H](CC)[C@@H](O[C@@H]3OC(C)(C)[C@@H](OC(=O)C(C)C)[C@H](O)[C@@H]3O)/C(C)=C/C(C)=C/C[C@@H]([C@@H](C)O)OC2=O)O[C@H]1C
solubility at 5 h [12]: 180 µg/mL (≈ 150 µM)

CCOC(=O)COc1c(Cl)c(CC)c(C(=O)O[C@@H]2[C@@H](O)[C@@H](OC)[C@@H](OC/C3=C\C=C\C[C@H](O)/C(C)=C/[C@H](CC)[C@@H](O[C@@H]4OC(C)(C)[C@@H](OC(=O)C(C)C)[C@H](O)[C@@H]4O)/C(C)=C/C(C)=C/C[C@@H]([C@@H](C)O)OC3=O)O[C@H]2C)c(OCC(=O)OCC)c1Cl
MIC (Clostridioides difficile [1]): > 16 µg/mL
MIC (Clostridioides difficile [2]): 16 µg/mL (≈ 13 µM)
MIC (Clostridioides difficile [3]): > 16 µg/mL
MIC (Clostridioides difficile [4]): 16 µg/mL (≈ 13 µM)
MIC (Clostridioides difficile [5]): 4 µg/mL (≈ 3.25 µM)
MIC (Clostridioides difficile [6]): 16 µg/mL (≈ 13 µM)
MIC (Clostridioides difficile [7]): 16 µg/mL (≈ 13 µM)
MIC (Clostridioides difficile [8]): > 16 µg/mL
MIC (Clostridioides difficile [9]): > 16 µg/mL
MIC (Clostridioides difficile [10]): 16 µg/mL (≈ 13 µM)
MIC90 [11]: 0.5 µg/mL
MIC (Staphylococcus aureus): 32 µg/mL (≈ 26 µM)
MIC (Bacillus subtilis): 8 µg/mL (≈ 6.5 µM)

CCc1c(Cl)c(OCCCn2cc(CCN3CCC(N)CC3)nn2)c(Cl)c(O)c1C(=O)O[C@@H]1[C@@H](O)[C@@H](OC)[C@@H](OC/C2=C\C=C\C[C@H](O)/C(C)=C/[C@H](CC)[C@@H](O[C@@H]3OC(C)(C)[C@@H](OC(=O)C(C)C)[C@H](O)[C@@H]3O)/C(C)=C/C(C)=C/C[C@@H]([C@@H](C)O)OC2=O)O[C@H]1C
MIC (Clostridioides difficile [1]): 4 µg/mL (≈ 3.09 µM)
MIC (Clostridioides difficile [2]): 2 µg/mL (≈ 1.55 µM)
MIC (Clostridioides difficile [3]): 8 µg/mL (≈ 6.19 µM)
MIC (Clostridioides difficile [4]): 2 µg/mL (≈ 1.55 µM)
MIC (Clostridioides difficile [5]): 0.5 µg/mL (≈ 0.387 µM)
MIC (Clostridioides difficile [6]): 4 µg/mL (≈ 3.09 µM)
MIC (Clostridioides difficile [7]): 1 µg/mL (≈ 0.773 µM)
MIC (Clostridioides difficile [8]): 8 µg/mL (≈ 6.19 µM)
MIC (Clostridioides difficile [9]): 8 µg/mL (≈ 6.19 µM)
MIC (Clostridioides difficile [10]): 4 µg/mL (≈ 3.09 µM)
MIC90 [11]: 4 µg/mL
MIC (Staphylococcus aureus): > 64 µg/mL
MIC (Bacillus subtilis): > 64 µg/mL

CCc1c(Cl)c(OCCOCCOCCOCCOCCOCCOCCOCCn2cc(CN3CCN(/N=C/c4c5c(O)c6c(O)c(C)c7c(c6c4O)C(=O)[C@@](C)(O/C=C/[C@H](OC)[C@@H](C)[C@@H](OC(C)=O)[C@H](C)[C@H](O)[C@H](C)[C@@H](O)[C@@H](C)/C=C/C=C(\C)C(=O)N5)O7)CC3)nn2)c(Cl)c(O)c1C(=O)O[C@@H]1[C@@H](O)[C@@H](OC)[C@@H](OC/C2=C\C=C\C[C@H](O)/C(C)=C/[C@H](CC)[C@@H](O[C@@H]3OC(C)(C)[C@@H](OC(=O)C(C)C)[C@H](O)[C@@H]3O)/C(C)=C/C(C)=C/C[C@@H]([C@@H](C)O)OC2=O)O[C@H]1C
MIC (Clostridioides difficile [1]): ≤ 0.015 µg/mL
MIC (Clostridioides difficile [2]): ≤ 0.015 µg/mL
MIC (Clostridioides difficile [3]): ≤ 0.015 µg/mL
MIC (Clostridioides difficile [4]): ≤ 0.015 µg/mL
MIC (Clostridioides difficile [5]): ≤ 0.015 µg/mL
MIC (Clostridioides difficile [6]): ≤ 0.015 µg/mL
MIC (Clostridioides difficile [7]): 4 µg/mL (≈ 1.75 µM)
MIC (Clostridioides difficile [8]): ≤ 0.015 µg/mL
MIC (Clostridioides difficile [9]): 0.03 µg/mL (≈ 0.0131 µM)
MIC (Clostridioides difficile [10]): 0.03 µg/mL (≈ 0.0131 µM)
MIC90 [11]: 0.5 µg/mL
MIC (Staphylococcus aureus): 4 µg/mL (≈ 1.75 µM)
MIC (Bacillus subtilis): 4 µg/mL (≈ 1.75 µM)

CCc1c(Cl)c(OCCOCCOCCOCCOCCOCCOC)c(Cl)c(OCCOCCOCCOCCOCCOCCOC)c1C(=O)O[C@@H]1[C@@H](O)[C@@H](OC)[C@@H](OC/C2=C\C=C\C[C@H](O)/C(C)=C/[C@H](CC)[C@@H](O[C@@H]3OC(C)(C)[C@@H](OC(=O)C(C)C)[C@H](O)[C@@H]3O)/C(C)=C/C(C)=C/C[C@@H]([C@@H](C)O)OC2=O)O[C@H]1C
solubility at 5 h [12]: 504 µg/mL (≈ 312 µM)

CCc1c(Cl)c(OCC(=O)N2CCN(c3cc4c(cc3F)c(=O)c(C(=O)O)cn4C3CC3)CC2)c(Cl)c(O)c1C(=O)O[C@@H]1[C@@H](O)[C@@H](OC)[C@@H](OC/C2=C\C=C\C[C@H](O)/C(C)=C/[C@H](CC)[C@@H](O[C@@H]3OC(C)(C)[C@@H](OC(=O)C(C)C)[C@H](O)[C@@H]3O)/C(C)=C/C(C)=C/C[C@@H]([C@@H](C)O)OC2=O)O[C@H]1C
MIC (Clostridioides difficile [1]): 0.03 µg/mL (≈ 0.021 µM)
MIC (Clostridioides difficile [2]): 0.06 µg/mL (≈ 0.042 µM)
MIC (Clostridioides difficile [3]): 0.12 µg/mL (≈ 0.084 µM)
MIC (Clostridioides difficile [4]): 0.06 µg/mL (≈ 0.042 µM)
MIC (Clostridioides difficile [5]): ≤ 0.015 µg/mL
MIC (Clostridioides difficile [6]): 0.03 µg/mL (≈ 0.021 µM)
MIC (Clostridioides difficile [7]): 0.03 µg/mL (≈ 0.021 µM)
MIC (Clostridioides difficile [8]): 0.12 µg/mL (≈ 0.084 µM)
MIC (Clostridioides difficile [9]): 0.12 µg/mL (≈ 0.084 µM)
MIC (Clostridioides difficile [10]): 0.12 µg/mL (≈ 0.084 µM)
MIC90 [11]: 1 µg/mL
MIC (Staphylococcus aureus): > 64 µg/mL
MIC (Bacillus subtilis): 32 µg/mL (≈ 22.4 µM)
